Activity calls are given as the source filed them. The calls are words filed in the database; no cut-off is given here.
How the values were obtained:
Cannabinoid receptor 2 [1] = target: T1, Cannabinoid receptor 2 (Homo sapiens, UniProt P34972); experiment: Displacement of [3H]-CP55940 from human recombinant cannabinoid CB2 receptor expressed in HEK293 cell membranes incubated for 90 mins by Cheng-Prusoff equation analysis
Summary of the method: (§1)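 Competition binding against [3H]-CP55940 on human recombinant CB1 or CB2 receptor, with increasing concentrations of test compound. IC50 was obtained by nonlinear regression of the inhibition of radioligand binding. Ki was calculated with the Cheng–Prusoff equation, and only where IC50 was below 10 μM.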

Cannabinoid receptor 1 [2] = target: T2, Cannabinoid receptor 1 (Homo sapiens, UniProt P21554); experiment: Displacement of [3H]-CP55940 from human recombinant cannabinoid CB1 receptor expressed in HEK293 cell membranes incubated for 90 mins; summary of the method: as §1
Cannabinoid receptor 1 [3] = target: T2, Cannabinoid receptor 1; experiment: Displacement of [3H]-CP55940 from human recombinant cannabinoid CB1 receptor expressed in HEK293 cell membranes incubated for 90 mins by Cheng-Prusoff equation analysis; summary of the method: as §1
Cannabinoid receptor 2 [4] = target: T1, Cannabinoid receptor 2; experiment: Displacement of [3H]-CP55940 from human recombinant cannabinoid CB2 receptor expressed in HEK293 cell membranes incubated for 90 mins; summary of the method: as §1
Cannabinoid receptor 2 [5] = target: T1, Cannabinoid receptor 2; experiment: Noncompetitive antagonist activity at human recombinant cannabinoid CB2 receptor expressed in CHOK1 cells assessed as inhibition of NKH-477-induced cAMP accumulation by measuring parallel shifts of NKH-477 concentration-response curves pre-incubated for 15 mins before NKH-477 stimulation for 30 mins by chemiluminescent detection based cAMP Hunter assay based Schild plot analysis; format: functional, cell-based
Summary of the method: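 Functional cAMP assay under NKH-477 (water-soluble forskolin analog) stimulation. JWH-133 concentration–response curves were run alone and with several concentrations of the antagonist. The concentration ratio was taken as EC50 of JWH-133 with antagonist divided by the concentration giving the same response without it. log(CR–1) was plotted against log antagonist concentration, and the Schild slope came from linear regression.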

[6] = target: Glycogen synthase kinase-3 beta (Homo sapiens, UniProt P49841); experiment: inhibition of GSK3beta (unknown origin) by LANCE Ultra TR-FRET assay
Cannabinoid receptor 2 [7] = target: T1, Cannabinoid receptor 2; experiment: Noncompetitive antagonist activity at human recombinant cannabinoid CB2 receptor expressed in CHOK1 cells assessed as inhibition of NKH-477-induced cAMP accumulation pre-incubated for 15 mins before NKH-477 stimulation for 30 mins by chemiluminescent detection based cAMP Hunter assay; format: functional, cell-based
[8] = Inhibition of calcium channel in human SH-SY5Y cells assessed as blockade of 70 mM potassium-evoked depolarization-induced Ca2+ entry; format: cell-based
Cannabinoid receptor 2 [9] = target: T1, Cannabinoid receptor 2; experiment: Activity at human recombinant cannabinoid CB2 receptor expressed in CHOK1 cells assessed as induction of cAMP content back to basal condition up to 25 uM pre-incubated for 15 mins before NKH-477 stimulation for 30 mins by chemiluminescent detection based cAMP Hunter assay; format: functional, cell-based

T1 sequence (P34972 whole entry): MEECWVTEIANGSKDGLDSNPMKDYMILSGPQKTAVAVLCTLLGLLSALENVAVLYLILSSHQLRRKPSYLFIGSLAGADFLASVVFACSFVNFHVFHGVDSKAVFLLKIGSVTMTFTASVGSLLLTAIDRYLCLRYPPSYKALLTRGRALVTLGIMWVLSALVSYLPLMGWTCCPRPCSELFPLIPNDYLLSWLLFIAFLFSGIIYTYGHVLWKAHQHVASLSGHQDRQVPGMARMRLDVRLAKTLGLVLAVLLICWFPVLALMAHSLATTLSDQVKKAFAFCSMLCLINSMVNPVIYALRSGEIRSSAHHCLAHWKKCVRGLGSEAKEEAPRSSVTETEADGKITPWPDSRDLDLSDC
T2 sequence (P21554 whole entry): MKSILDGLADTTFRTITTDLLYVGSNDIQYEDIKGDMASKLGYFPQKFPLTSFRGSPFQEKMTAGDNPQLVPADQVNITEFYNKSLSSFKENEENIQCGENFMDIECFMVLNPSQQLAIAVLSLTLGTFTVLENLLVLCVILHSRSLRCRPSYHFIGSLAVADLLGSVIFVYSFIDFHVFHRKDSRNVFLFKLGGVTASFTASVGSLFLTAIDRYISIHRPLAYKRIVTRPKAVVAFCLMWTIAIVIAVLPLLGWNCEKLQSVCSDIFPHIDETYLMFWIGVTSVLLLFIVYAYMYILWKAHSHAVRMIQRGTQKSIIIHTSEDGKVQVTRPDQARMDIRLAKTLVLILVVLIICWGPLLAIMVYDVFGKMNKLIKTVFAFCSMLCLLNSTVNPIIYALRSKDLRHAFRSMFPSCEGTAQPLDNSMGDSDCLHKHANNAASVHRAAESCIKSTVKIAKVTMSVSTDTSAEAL
Glycogen synthase kinase-3 beta, sequence (P49841 whole entry): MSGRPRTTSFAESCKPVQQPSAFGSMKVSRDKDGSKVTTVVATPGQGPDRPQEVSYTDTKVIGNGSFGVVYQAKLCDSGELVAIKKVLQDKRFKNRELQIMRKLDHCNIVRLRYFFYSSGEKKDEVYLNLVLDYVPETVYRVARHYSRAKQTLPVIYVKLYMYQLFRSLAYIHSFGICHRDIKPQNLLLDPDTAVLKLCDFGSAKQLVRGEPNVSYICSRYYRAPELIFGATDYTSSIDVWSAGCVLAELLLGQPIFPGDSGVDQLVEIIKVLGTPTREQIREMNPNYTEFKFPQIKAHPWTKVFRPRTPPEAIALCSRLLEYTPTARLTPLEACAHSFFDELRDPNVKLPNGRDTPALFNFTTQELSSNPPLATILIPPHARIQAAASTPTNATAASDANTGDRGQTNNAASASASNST

Row | SMILES | Ki (Cannabinoid receptor 2 [1]) [µM] | IC50 (Cannabinoid receptor 1 [2]) [µM] | Ki (Cannabinoid receptor 1 [3]) [µM] | IC50 (Cannabinoid receptor 2 [4]) [µM] | Activity (Cannabinoid receptor 2 [5]) | inhibition (INH) [6] | Activity (Cannabinoid receptor 2 [7]) | inhibition (INH) [8] | Activity (Cannabinoid receptor 2 [9])
1 | CCCCCCCCN1C(=O)C2C3c4ccccc4C(c4ccccc43)C2C1=O (configuration not stated) | 2.22 | > 10 | > 10 | 8.74 | – | – | – | – | –
2 | CCCCCCCN1C(=O)C2C3c4ccccc4C(Cl)(c4ccccc43)C2C1=O (configuration not stated) | 2.51 | > 10 | > 10 | 9.88 | – | – | – | – | –
3 | CCCCCCCN1C(=O)C2C3c4ccccc4C(C)(c4ccccc43)C2C1=O (configuration not stated) | 0.98 | > 10 | > 10 | 3.86 | – | – | – | – | –
4 | CCCCCCCNCC12c3ccccc3C(c3ccccc31)C1C(=O)N(CCCCCCC)C(=O)C12 (configuration not stated) | > 10 | > 10 | > 10 | > 10 | – | – | – | – | –
5 | CCCCCCCN1C(=O)C2C3c4ccccc4C(c4cc(Cl)ccc43)C2C1=O (configuration not stated) | 1.74 | > 10 | > 10 | 6.85 | – | – | – | – | –
6 | CCCCCCCOCC12c3ccccc3C(c3ccccc31)C1C(=O)N(CCCCCCC)C(=O)C12 (configuration not stated) | > 10 | > 10 | > 10 | > 10 | – | – | – | – | –
7 | CCCCCCCNCC12c3ccccc3C(c3ccccc31)C1C(=O)NC(=O)C12 (configuration not stated) | 1.01 | > 10 | > 10 | 3.93 | – | – | – | – | –
8 | CCCCCCCOCC12c3ccccc3C(c3ccccc31)C1C(=O)NC(=O)C12 (configuration not stated) | 0.23 | > 10 | > 10 | 0.9 | Active | Not Active | Active | Not Active | –
9 | CCCCCCCN1C(=O)C2C3c4ccccc4C(Br)(c4ccccc43)C2C1=O (configuration not stated) | > 10 | > 10 | > 10 | > 10 | – | – | – | – | –
10 | O=C1NC(=O)C2C3c4ccccc4C(c4ccccc43)C12 (configuration not stated) | > 10 | > 10 | > 10 | > 10 | – | – | – | – | –
11 | CCCCCCCN1C(=O)C2C3c4ccccc4C(c4ccccc43)C2C1=O (configuration not stated) | 2.01 | 9.35 | 3.77 | 7.94 | – | – | – | – | –
12 | CCCCCCN1C(=O)C2C3c4ccccc4C(C)(c4ccccc43)C2C1=O (configuration not stated) | 1.01 | > 10 | > 10 | 3.93 | – | – | – | – | –
13 | CCCCCCN1C(=O)C2C3c4ccccc4C(c4ccccc43)C2C1=O (configuration not stated) | 2.06 | > 10 | > 10 | 8.14 | – | – | – | – | inactive

Reference: ChEMBL document CHEMBL4339223, “Polycyclic Maleimide-based Scaffold as New Privileged Structure for Navigating the Cannabinoid System Opportunities” (ACS Med Chem Lett, 2019)
